Measured values as given in ChEMBL document CHEMBL3580554, “Design, synthesis, and anticonvulsant activity of new hybrid compounds derived from 2-(2,5-dioxopyrrolidin-1-yl)propanamides and 2-(2,5-dioxopyrrolidin-1-yl)butanamides” (J Med Chem, 2015).
Calls of active or inactive are those of the source. The calls are words filed in the database; no cut-off is given here.

How the values were obtained:
[1] = species: Rattus norvegicus; experiment: Inhibition of [3H]BTX binding to sodium channel site 2 in rat cerebral cortex synaptosomes at 10 uM incubated for 60 mins by scintillation counting based radioligand displacement assay; format: subcellular
Outline: (§1)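 Synaptoneurosomal preparations from rat cerebral cortex were used. The read-out was inhibition of specific [3H]BTX binding to the voltage-sensitive sodium channel (site 2), expressed as % inhibition of control specific binding. Compounds were tested at 1, 10, 100 and 500 μM. Inhibition above 50% was taken as significant.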

[2] = test system: Mus musculus; experiment: Anticonvulsant activity in Swiss mouse assessed as protection against seizures at 100 mg/kg, ip dosed 0.25 hrs before pentylenetetrazole challenge by subcutaneous pentylenetetrazole seizure test; format: functional
Outline: (§2)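 Mice were dosed i.p. at a fixed 300 or 100 mg/kg (6 Hz: 100 mg/kg only). Protection was then scored against MES, sc PTZ or 6 Hz seizures at pretreatment times of 0.25, 0.5, 1 and 2 h. Groups were four mice, scored as number protected / number tested. This also gives the time course and time of peak effect.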

[3] = test system: Mus musculus; experiment: Anticonvulsant activity in Swiss mouse assessed as protection against seizures at 300 mg/kg, ip dosed 0.5 hrs before pentylenetetrazole challenge by subcutaneous pentylenetetrazole seizure test; format: functional; outline: as §2
[4] = test system: Mus musculus; experiment: Anticonvulsant activity in ip dosed Swiss mouse assessed as protection against seizures measured at 0.5 hrs of time to peak effect by maximal electroshock test; format: functional
Outline: (§3)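 Median effective doses (ED50, mg/kg) were determined i.p. in mice at the time of peak effect in the MES, sc PTZ or 6 Hz tests. Only compounds giving at least 50% protection at 100 mg/kg in that test were taken forward.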

[5] = test system: Mus musculus; experiment: Anticonvulsant activity in Swiss mouse assessed as protection against seizures at 300 mg/kg, ip dosed 0.5 hrs before initiation of maximal electroconvulsions by maximal electroshock test; format: functional; outline: as §2
[6] = test system: Mus musculus; experiment: Anticonvulsant activity in ip dosed Swiss mouse assessed as protection against seizures measured at 0.25 hrs of time to peak effect by 6 Hz test by 6 Hz psychomotor seizure test; format: functional; outline: as §3
[7] = test system: Mus musculus; experiment: Anticonvulsant activity in Swiss mouse assessed as protection against seizures at 100 mg/kg, ip dosed 2 hrs before initiation of maximal electroconvulsions by maximal electroshock test; format: functional; outline: as §2
[8] = test system: Mus musculus; experiment: Protective index, ratio of neurotoxic TD50 in Swiss mouse by Chimney test to anticonvulsant ED50 in Swiss mouse measured at 0.5 hrs of time to peak effect by subcutaneous pentylenetetrazole seizure test; format: functional
Outline: (§4)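 Protective index was calculated as TD50 (chimney test, mouse, i.p.) divided by ED50 from the matching MES, sc PTZ or 6 Hz test, both taken at the time of peak effect.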

[9] = test system: Mus musculus; experiment: Anticonvulsant activity in Swiss mouse assessed as protection against seizures at 100 mg/kg, ip dosed 0.5 hrs before initiation of maximal electroconvulsions by maximal electroshock test; format: functional; outline: as §2
[10] = test system: Mus musculus; experiment: Anticonvulsant activity in Swiss mouse assessed as protection against seizures at 100 mg/kg, ip dosed 1 hr before initiation of maximal electroconvulsions by maximal electroshock test; format: functional; outline: as §2
[11] = Toxicity in ip dosed Swiss mouse assessed as induction of motor performance impairment measured within 60 seconds measured at 0.5 hrs of time to peak effect by Chimney test; format: organism-based; settings: in vivo
Outline: (§5)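 Neurotoxicity was measured i.p. in mice by the chimney test for motor impairment. It was given as the median neurotoxic dose (TD50, mg/kg) at the time of peak effect.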

[12] = test system: Mus musculus; experiment: Anticonvulsant activity in Swiss mouse assessed as protection against seizures at 100 mg/kg, ip dosed 0.5 hrs before pentylenetetrazole challenge by subcutaneous pentylenetetrazole seizure test; format: functional; outline: as §2
[13] = test system: Mus musculus; experiment: Anticonvulsant activity in Swiss mouse assessed as protection against seizures at 300 mg/kg, ip dosed 2 hrs before pentylenetetrazole challenge by subcutaneous pentylenetetrazole seizure test; format: functional; outline: as §2
[14] = species: Mus musculus; experiment: Protective index, ratio of neurotoxic TD50 in Swiss mouse by Chimney test to anticonvulsant ED50 in Swiss mouse measured at 0.5 hrs of time to peak effect by 6 Hz test by 6 Hz psychomotor seizure test; format: functional; outline: as §4
[15] = test system: Mus musculus; experiment: Anticonvulsant activity in Swiss mouse assessed as protection against seizures at 300 mg/kg, ip dosed 2 hrs before initiation of maximal electroconvulsions by maximal electroshock test; format: functional; outline: as §2
[16] = species: Mus musculus; experiment: Protective index, ratio of neurotoxic TD50 in Swiss mouse by Chimney test to anticonvulsant ED50 in Swiss mouse measured at 0.5 hrs of time to peak effect by maximal electroshock test; outline: as §4
[17] = test system: Mus musculus; experiment: Anticonvulsant activity in Swiss mouse model of 6 Hz psychomotor seizure mode assessed as protection against seizures at 100 mg/kg, ip dosed 1 hr before 6 Hz electrical stimulation by 6 Hz test; format: functional; outline: as §2
[18] = species: Rattus norvegicus; experiment: Inhibition of [3H]BTX binding to sodium channel site 2 in rat cerebral cortex synaptosomes at 1 uM incubated for 60 mins by scintillation counting based radioligand displacement assay; format: subcellular; outline: as §1
[19] = Toxicity in ip dosed Swiss mouse assessed as induction of motor performance impairment measured within 60 seconds measured at 0.25 hrs of time to peak effect by Chimney test; format: organism-based; settings: in vivo; outline: as §5
[20] = test system: Mus musculus; experiment: Anticonvulsant activity in ip dosed Swiss mouse assessed as protection against seizures measured at 0.5 hrs of time to peak effect by subcutaneous pentylenetetrazole seizure test; format: functional; outline: as §3
[21] = test system: Mus musculus; experiment: Anticonvulsant activity in Swiss mouse assessed as protection against seizures at 300 mg/kg, ip dosed 1 hr before pentylenetetrazole challenge by subcutaneous pentylenetetrazole seizure test; format: functional; outline: as §2
[22] = test system: Mus musculus; experiment: Anticonvulsant activity in Swiss mouse assessed as protection against seizures at 100 mg/kg, ip dosed 1 hr before pentylenetetrazole challenge by subcutaneous pentylenetetrazole seizure test; format: functional; outline: as §2
[23] = test system: Mus musculus; experiment: Anticonvulsant activity in Swiss mouse assessed as protection against seizures at 100 mg/kg, ip dosed 0.25 hrs before initiation of maximal electroconvulsions by maximal electroshock test; format: functional; outline: as §2
[24] = test system: Mus musculus; experiment: Anticonvulsant activity in ip dosed Swiss mouse assessed as protection against seizures measured at 0.5 hrs of time to peak effect by 6 Hz test by 6 Hz psychomotor seizure test; format: functional; outline: as §3
[25] = species: Mus musculus; experiment: Protective index, ratio of neurotoxic TD50 in Swiss mouse by Chimney test to anticonvulsant ED50 in Swiss mouse measured at 0.25 hrs of time to peak effect by 6 Hz test by 6 Hz psychomotor seizure test; format: functional; outline: as §4
[26] = species: Rattus norvegicus; experiment: Inhibition of [3H]BTX binding to sodium channel site 2 in rat cerebral cortex synaptosomes at 100 uM incubated for 60 mins by scintillation counting based radioligand displacement assay; format: subcellular; outline: as §1
[27] = test system: Mus musculus; experiment: Anticonvulsant activity in ip dosed Swiss mouse assessed as protection against seizures measured at 0.25 hrs of time to peak effect by maximal electroshock test; format: functional; outline: as §3
[28] = test system: Mus musculus; experiment: Anticonvulsant activity in Swiss mouse model of 6 Hz psychomotor seizure mode assessed as protection against seizures at 100 mg/kg, ip dosed 0.25 hrs before 6 Hz electrical stimulation by 6 Hz test; format: functional; outline: as §2
[29] = test system: Mus musculus; experiment: Anticonvulsant activity in Swiss mouse assessed as protection against seizures at 100 mg/kg, ip dosed 2 hrs before pentylenetetrazole challenge by subcutaneous pentylenetetrazole seizure test; format: functional; outline: as §2
[30] = test system: Mus musculus; experiment: Anticonvulsant activity in Swiss mouse assessed as protection against seizures at 300 mg/kg, ip dosed 0.25 hrs before pentylenetetrazole challenge by subcutaneous pentylenetetrazole seizure test; format: functional; outline: as §2
[31] = test system: Mus musculus; experiment: Anticonvulsant activity in Swiss mouse assessed as protection against seizures at 300 mg/kg, ip dosed 1 hr before initiation of maximal electroconvulsions by maximal electroshock test; format: functional; outline: as §2
[32] = test system: Mus musculus; experiment: Anticonvulsant activity in Swiss mouse assessed as protection against seizures at 300 mg/kg, ip dosed 0.25 hrs before initiation of maximal electroconvulsions by maximal electroshock test; format: functional; outline: as §2
[33] = species: Mus musculus; experiment: Protective index, ratio of neurotoxic TD50 in Swiss mouse by Chimney test to anticonvulsant ED50 in Swiss mouse measured at 0.25 hrs of time to peak effect by maximal electroshock test; outline: as §4
[34] = test system: Mus musculus; experiment: Protective index, ratio of neurotoxic TD50 in Swiss mouse by Chimney test to anticonvulsant ED50 in Swiss mouse measured at 0.25 hrs of time to peak effect by subcutaneous pentylenetetrazole seizure test; format: functional; outline: as §4
[35] = test system: Mus musculus; experiment: Anticonvulsant activity in Swiss mouse model of 6 Hz psychomotor seizure mode assessed as protection against seizures at 100 mg/kg, ip dosed 0.5 hrs before 6 Hz electrical stimulation by 6 Hz test; format: functional; outline: as §2
[36] = species: Rattus norvegicus; experiment: Inhibition of [3H]BTX binding to sodium channel site 2 in rat cerebral cortex synaptosomes at 500 uM incubated for 60 mins by scintillation counting based radioligand displacement assay; format: subcellular; outline: as §1
[37] = test system: Mus musculus; experiment: Anticonvulsant activity in ip dosed Swiss mouse assessed as protection against seizures measured at 0.25 hrs of time to peak effect by subcutaneous pentylenetetrazole seizure test; format: functional; outline: as §3
[38] = test system: Mus musculus; experiment: Anticonvulsant activity in Swiss mouse model of 6 Hz psychomotor seizure mode assessed as protection against seizures at 100 mg/kg, ip dosed 2 hrs before 6 Hz electrical stimulation by 6 Hz test; format: functional; outline: as §2
[39] = species: Rattus norvegicus; experiment: Inhibition of [125I]omega-conotoxin GVIA binding to N-type calcium channel in rat cerebral cortex synaptosomes at 100 uM incubated for 30 mins by scintillation counting based radioligand displacement assay; format: subcellular
[40] = species: Rattus norvegicus; experiment: Inhibition of [125I]omega-conotoxin GVIA binding to N-type calcium channel in rat cerebral cortex synaptosomes at 200 uM incubated for 30 mins by scintillation counting based radioligand displacement assay; format: subcellular

Compound | inhibition [1] [%] | Activity [2] [%] | Activity [3] [%] | ED50 [4] [mg/kg] | Activity [5] [%] | ED50 [6] [mg/kg] | Activity [7] [%] | Activity [9] [%] | Activity [10] [%] | TD50 at 0.5 h [11] [mg/kg] | Activity [12] [%] | Activity [13] [%] | Ratio TD50/ED50 [14] | Activity [15] [%] | Ratio TD50/ED50 [16] | Activity [17] [%] | inhibition [18] [%] | TD50 at 0.25 h [19] [mg/kg] | ED50 [20] [mg/kg] | Activity [21] [%] | other results
CCC(C(=O)N1CCN(c2cccc(C(F)(F)F)c2)CC1)N1C(=O)CCC1=O (racemic) | 9.5 | 50 | 75 | 91.7 | 50 | 19.9 | 0 | 50 | 0 | 173 | 75 | 75 | 4.08 | 50 | 1.88 | 75 | 8.4 | 199 | 78.6 | 75 | Ratio TD50/ED50 [8]: 2.19; Activity [22]: 25%; Activity [23]: 75%; ED50 [24]: 42.3 mg/kg; Ratio TD50/ED50 [25]: 10; inhibition [26]: 8.8%; ED50 [27]: 58.9 mg/kg; Activity [28]: 100%; Activity [29]: 25%; Activity [30]: 100%; Activity [31]: 100%; Activity [32]: 75%; Ratio TD50/ED50 [33]: 3.38; Ratio TD50/ED50 [34]: 2.39; Activity [35]: 100%; inhibition [36]: 69.5%; ED50 [37]: 83.2 mg/kg; Activity [38]: 50%
COCC(C(=O)N1CCN(c2cccc(C(F)(F)F)c2)CC1)N1C(=O)CCC1=O (racemic) | 14.6 | 50 | 100 | 85.1 | 50 | 57.6 | 0 | 75 | 50 | 197 | 50 | 75 | 2.64 | 100 | 2.32 | 75 | 5.7 | 203 | > 120 | 75 | inhibition [39]: inactive; Activity [22]: 50%; Activity [23]: 100%; ED50 [24]: > 120 mg/kg; Ratio TD50/ED50 [25]: 3.52; inhibition [26]: 38.7%; ED50 [27]: 58.1 mg/kg; Activity [28]: 100%; Activity [29]: 50%; Activity [30]: 100%; Activity [31]: 100%; Activity [32]: 25%; Ratio TD50/ED50 [33]: 3.49; inhibition [40]: 3.2%; Activity [35]: 100%; inhibition [36]: 77.6%; ED50 [37]: > 120 mg/kg; Activity [38]: 25%
